From ChEMBL document CHEMBL1153092, “Discovery of novel thieno[2,3-d]pyrimidin-4-yl hydrazone-based inhibitors of cyclin D1-CDK4: synthesis, biological evaluation and structure-activity relationships. Part 2” (Bioorg Med Chem, 2009)
Values after ≈ are worked out from the molar mass of the structure shown. Active and inactive are the calls of the source. The calls are words filed in the database; no cut-off is given here.

Legend:
[1] = biological target: Cyclin-dependent kinase 4/cyclin D1 (Homo sapiens, UniProt P11802); assay: Inhibition of CDK4/Cyclin D1 expressed in Sf9 cells assessed as inhibition of Rb phosphorylation
How it was run: (§1)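 CDK4/cyclin D1 or CDK2/cyclin E was purified from baculovirus-infected Sf-9 cells. The substrate was bacterial GST-Rb on glutathione-sepharose beads, with [³³P]ATP. Reactions ran 30 min at 30 °C in filter plates, were washed four times and counted. IC₅₀ (µg/mL) came from dose–response curves, as the mean of at least two determinations.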

[2] = biological target: Cyclin-dependent kinase 2/cyclin E1 (Homo sapiens, UniProt P24941); assay: Inhibition of CDK2/Cyclin E expressed in Sf9 cells assessed as inhibition of Rb phosphorylation; how it was run: as §1
[3] = Selectivity for CDK4/Cyclin D1 over CDK2/Cyclin E
How it was run: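 Selectivity was calculated as CDK2 IC₅₀ divided by CDK4 IC₅₀, using the Rb-phosphorylation kinase assay values.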

HCT-116 [4] = assay: Cytotoxicity against human HCT116 cells after 3 days by MTT assay; format: functional, cell-based; conditions: HCT-116, 72 h
How it was run: (§2)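 Cells (PC-6 shown) were kept in RPMI 1640 with 10% FBS and plated on day 0. Compound, serially diluted in DMSO, was added on day 1 at ten concentrations. Viable cells were counted by MTT after 3 days of culture. The 50% growth-inhibition concentration was solved from 100×[(T−T₀)/(C−T₀)]=50, where T₀ is the optical density at time zero.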

PC-6 = assay: Cytotoxicity against human PC6 cells after 3 days by MTT assay; format: functional, cell-based; conditions: PC-6, 72 h; how it was run: as §2
[5] = Aqueous solubility of compound; format: physicochemical; conditions: water (aqueous)
HCT-116 [6] = assay: Cell cycle arrest in human HCT116 cells assessed as accumulation at G1 phase at 60 ng/mL after 16 hrs using propidium iodide staining by flow cytometry; format: functional
How it was run: (§3)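 HCT116 cells were treated for 16 h with compound at concentrations in ng/mL, with DMSO as control. Cells were then collected and their DNA content was analysed by flow cytometry. The percentages of cells in G0/G1, S and G2/M were quantified.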

HCT-116 [7] = assay: Antitumor activity against human HCT116 cells xenografted in BALB/c mouse assessed as maximum tumor volume inhibition rate at 300 mg/kg, iv qd for 4 days measured 9 days post dose; format: functional
How it was run: (§4)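 HCT116 tumour cells implanted s.c. in right hind limb of male BALB/c-nu/nu mice aged 5 or 6 weeks. Dosing began once tumours averaged 80–100 mm³, with compound in 20% Captisol solution given iv or po once daily for 4 days (qdx4). Tumour volume was measured periodically by caliper and body weight was followed. Maximum inhibition of tumour volume and maximum body weight loss are reported with their day after first dose. Deaths were scored as from toxicity or from tumour, out of 5 mice.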

HCT-116 [8] = assay: Antitumor activity against human HCT116 cells xenografted in BALB/c mouse assessed as maximum tumor volume inhibition rate at 350 mg/kg, po qd for 4 days measured 6 days post dose; format: functional; how it was run: as §4
Mus musculus [9] = assay: Toxicity in human HCT116 cells xenografted BALB/c mouse assessed as maximum body weight loss rate at 300 mg/kg, iv qd for 4 days measured 7 days post dose; format: organism-based, HCT-116; set-up: dose 300 mg/kg, route intravenous; conditions: in vivo, 168 h; how it was run: as §4
Mus musculus [10] = assay: Toxicity in human HCT116 cells xenografted BALB/c mouse assessed as maximum body weight loss rate at 350 mg/kg, po qd for 4 days measured 5 days post dose; format: organism-based, HCT-116; set-up: dose 350 mg/kg, route oral; conditions: in vivo, 120 h; how it was run: as §4
Mus musculus [11] = assay: Toxicity in human HCT116 cells xenografted BALB/c mouse assessed as mouse mortality at 300 mg/kg, iv qd for 4 days; format: organism-based, HCT-116; set-up: dose 300 mg/kg, route intravenous; conditions: in vivo, 96 h
How it was run: (§5)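 HCT116 cells implanted subcutaneously in right hind limb of male BALB/c-nu/nu mice aged 5 or 6 weeks; dosing began once tumours averaged 80–100 mm³. Compound in 20% Captisol solution given iv or po once daily for 4 days (qdx4). Tumour volume measured periodically by caliper. Deaths scored as toxicity deaths/tumour deaths/mice used, n=5 per group.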

Mus musculus [12] = assay: Toxicity in human HCT116 cells xenografted BALB/c mouse assessed as mouse mortality at 350 mg/kg, po qd for 4 days; format: organism-based, HCT-116; set-up: dose 350 mg/kg, route oral; conditions: in vivo, 96 h; how it was run: as §5
HCT-116 [13] = assay: Antitumor activity against human HCT116 cells xenografted in BALB/c mouse assessed as tumor induced mouse death at 300 mg/kg, iv qd for 4 days; format: functional, organism-based; set-up: dose 300 mg/kg; how it was run: as §4
HCT-116 [14] = assay: Antitumor activity against human HCT116 cells xenografted in BALB/c mouse assessed as tumor induced mouse death at 350 mg/kg, po qd for 4 days; format: functional, organism-based; set-up: dose 350 mg/kg; how it was run: as §4
HCT-116 [15] = assay: Cell cycle arrest in human HCT116 cells assessed as accumulation at G1 phase at 50 ng/mL after 16 hrs using propidium iodide staining by flow cytometry; format: functional; how it was run: as §3
HCT-116 [16] = assay: Antitumor activity against human HCT116 cells xenografted in BALB/c mouse assessed as maximum tumor volume inhibition rate at 300 mg/kg, iv qd for 4 days measured 7 days post dose; format: functional; how it was run: as §4
Mus musculus [17] = assay: Toxicity in human HCT116 cells xenografted BALB/c mouse assessed as maximum body weight loss rate at 300 mg/kg, iv qd for 4 days measured 1 days post dose; format: organism-based, HCT-116; set-up: dose 300 mg/kg, route intravenous; conditions: in vivo, 24 h; how it was run: as §4
HCT-116 [18] = assay: Cell cycle arrest in human HCT116 cells assessed as accumulation at G1 phase at 100 ng/mL after 16 hrs using propidium iodide staining by flow cytometry; format: functional; how it was run: as §3
HCT-116 [19] = assay: Cell cycle arrest in human HCT116 cells assessed as decrease in accumulation at S phase at 100 ng/mL after 16 hrs using propidium iodide staining by flow cytometry; format: functional, cell-based; how it was run: as §3
HCT-116 [20] = assay: Cell cycle arrest in human HCT116 cells assessed as decrease in accumulation at G2/M phase at 100 ng/mL after 16 hrs using propidium iodide staining by flow cytometry; format: functional, cell-based; how it was run: as §3
HCT-116 [21] = assay: Antitumor activity against human HCT116 cells xenografted in BALB/c mouse assessed as maximum tumor volume inhibition rate at 260 mg/kg, iv qd for 4 days measured 5 days post dose; format: functional; how it was run: as §4
Mus musculus [22] = assay: Toxicity in human HCT116 cells xenografted BALB/c mouse assessed as maximum body weight loss rate at 260 mg/kg, iv qd for 4 days; format: organism-based, HCT-116; set-up: dose 260 mg/kg, route intravenous; conditions: in vivo, 96 h; how it was run: as §4
Mus musculus [23] = assay: Toxicity in human HCT116 cells xenografted BALB/c mouse assessed as mouse mortality at 260 mg/kg, iv qd for 4 days; format: organism-based, HCT-116; set-up: dose 260 mg/kg, route intravenous; conditions: in vivo, 96 h; how it was run: as §5
HCT-116 [24] = assay: Antitumor activity against human HCT116 cells xenografted in BALB/c mouse assessed as tumor induced mouse death at 260 mg/kg, iv qd for 4 days; format: functional, organism-based; set-up: dose 260 mg/kg; how it was run: as §4

Sequence of Cyclin-dependent kinase 4/cyclin D1 (P11802 whole entry): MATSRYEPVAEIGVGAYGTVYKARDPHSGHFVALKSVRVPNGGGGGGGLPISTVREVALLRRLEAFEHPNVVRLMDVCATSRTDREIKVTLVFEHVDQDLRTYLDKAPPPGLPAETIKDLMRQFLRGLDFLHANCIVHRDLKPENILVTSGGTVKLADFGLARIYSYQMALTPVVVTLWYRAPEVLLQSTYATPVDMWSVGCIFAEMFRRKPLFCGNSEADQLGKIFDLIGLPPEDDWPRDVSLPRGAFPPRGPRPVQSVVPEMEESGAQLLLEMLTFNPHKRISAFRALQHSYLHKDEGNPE
Sequence of Cyclin-dependent kinase 4/cyclin D1 (P24385 whole entry, further chain): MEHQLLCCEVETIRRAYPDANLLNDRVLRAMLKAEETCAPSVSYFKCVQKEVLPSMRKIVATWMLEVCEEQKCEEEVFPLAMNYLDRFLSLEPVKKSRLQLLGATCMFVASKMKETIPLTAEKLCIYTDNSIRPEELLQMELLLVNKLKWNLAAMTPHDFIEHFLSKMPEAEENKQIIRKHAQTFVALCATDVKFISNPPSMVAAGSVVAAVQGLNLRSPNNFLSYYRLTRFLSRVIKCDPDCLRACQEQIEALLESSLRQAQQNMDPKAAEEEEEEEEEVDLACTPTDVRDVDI

| SMILES | IC50 [1] [nM] | IC50 [2] [nM] | Selectivity ratio [3] | IC50 (HCT-116 [4]) [µg/mL] | IC50 (PC-6) [µg/mL] | further results |
| --- | --- | --- | --- | --- | --- | --- |
| CN(C)Cc1cccc(/C=N/Nc2ncnc3sc(C(C)(C)C)cc23)n1 | 152 | 3800 | 25 | 0.419 (≈ 1.14 µM) | 0.381 (≈ 1.03 µM) | solubility [5]: 44 µg/mL (≈ 119 µM) |
| CC(C)(C)c1cc2c(N/N=C/c3ccc(CN)cc3)ncnc2s1 | 61.9 | 4710 | 76.2 | 0.334 (≈ 0.984 µM) | 0.214 (≈ 0.63 µM) |  |
| CC(C)(C)c1cc2c(N/N=C/c3ccc(O)cc3)ncnc2s1 | > 61300 | 33700 |  | 0.844 (≈ 2.59 µM) | > 10 |  |
| COC(=O)c1ccc(/C=N/Nc2ncnc3sc(C(C)(C)C)cc23)cc1 | > 54300 | > 54300 |  |  |  |  |
| CNCc1ccc(/C=N/Nc2ncnc3sc(C(C)(C)C)cc23)cc1 | 107 | 1920 | 17.9 | 0.056 (≈ 0.158 µM) | 0.044 (≈ 0.124 µM) | Activity (HCT-116 [6]): 57%; solubility [5]: 783 µg/mL (≈ 2220 µM); inhibition in vivo at 300 mg/kg (HCT-116 [7]): 54%; inhibition in vivo at 350 mg/kg (HCT-116 [8]): 57%; Activity (Mus musculus [9]): 9.7%; Activity (Mus musculus [10]): 16%; Activity (Mus musculus [11]): Non-toxic; Activity (Mus musculus [12]): Non-toxic; Activity (HCT-116 [13]): Active; Activity (HCT-116 [14]): Active |
| CC(C)(C)c1cc2c(N/N=C/c3ccccc3)ncnc2s1 | 1970 | > 64400 | > 33 |  | 6.54 (≈ 21.1 µM) |  |
| CN(C)Cc1cccc(/C=N/Nc2ncnc3sc(C(C)(C)C)cc23)c1 | 70.7 | 2990 | 42.3 | 0.405 (≈ 1.1 µM) | 0.598 (≈ 1.63 µM) |  |
| CN(C)Cc1ccc(/C=N/Nc2ncnc3sc(C(C)(C)C)cc23)cc1 | 210 | 1630 | 7.8 | 0.128 (≈ 0.348 µM) | 0.107 (≈ 0.291 µM) |  |
| CN(CCO)Cc1ccc(/C=N/Nc2ncnc3sc(C(C)(C)C)cc23)cc1 | 70.4 | 729 | 10.4 | 0.169 (≈ 0.425 µM) | 0.124 (≈ 0.312 µM) |  |
| CC(C)(C)c1cc2c(N/N=C/c3ccc(C(=O)O)cc3)ncnc2s1 | 2760 | 1100 | 0.4 | 9.99 (≈ 28.2 µM) | 7.22 (≈ 20.4 µM) |  |
| CC(C)N1Cc2ccc(/C=N/Nc3ncnc4sc(C(C)(C)C)cc34)cc2C1 | 203 | 7620 | 37.5 | 0.206 (≈ 0.523 µM) | 0.134 (≈ 0.34 µM) |  |
| CN1Cc2ccc(/C=N/Nc3ncnc4sc(C(C)(C)C)cc34)cc2C1 | 263 | 2740 | 10.4 | 0.088 (≈ 0.241 µM) | 0.05 (≈ 0.137 µM) |  |
| CC(C)(C)c1cc2c(N/N=C/c3ccc4c(c3)CCNC4)ncnc2s1 | 104 | 1750 | 16.8 | 0.046 (≈ 0.126 µM) | 0.049 (≈ 0.134 µM) | Activity (HCT-116 [15]): 56%; solubility [5]: 8.5 µg/mL (≈ 23.3 µM); inhibition in vivo at 300 mg/kg (HCT-116 [16]): 5%; Activity (Mus musculus [17]): 2.2%; Activity (Mus musculus [11]): Non-toxic; Activity (HCT-116 [13]): Active |
| CN(C)S(=O)(=O)c1ccc(/C=N/Nc2ncnc3sc(C(C)(C)C)cc23)cc1 | > 47900 | 2920 |  | 1.42 (≈ 3.4 µM) | 2.12 (≈ 5.08 µM) |  |
| CC(C)(C)c1cc2c(N/N=C/c3ccc(CO)cc3)ncnc2s1 | 1170 | 764 | 0.7 | 0.665 (≈ 1.95 µM) | 0.556 (≈ 1.63 µM) |  |
| CC(C)(C)c1cc2c(N/N=C/c3ccc4c(c3)CNCC4)ncnc2s1 | 93 | 492 | 5.3 | 0.107 (≈ 0.293 µM) | 0.069 (≈ 0.189 µM) |  |
| CC(C)(C)c1cc2c(N/N=C/c3ccc4c(c3)CNC4)ncnc2s1 | 236 | 1480 | 6.3 | 0.111 (≈ 0.316 µM) | 0.071 (≈ 0.202 µM) | Activity (HCT-116 [18]): 62%; Activity (HCT-116 [19]): Active; Activity (HCT-116 [20]): Active; solubility [5]: 2.8 µg/mL (≈ 7.97 µM); inhibition in vivo at 260 mg/kg (HCT-116 [21]): 61%; Activity (Mus musculus [22]): < 0%; Activity (Mus musculus [23]): Non-toxic; Activity (HCT-116 [24]): Active |
